# Bioassay records: PubChem, Johns Hopkins Ion Channel Center
# Rows were chosen to be rich in hits. Some 2.3% of all compounds tested hit in one or more screens of this group.
# TRPC6 inhibitor – inhibitors of mouse TRPC6 channel. 310,000 tested, 1.1% active. HEK293-TRPC6, membrane potential dye, ACh-evoked depolarization; active compounds read low. Q61143. AID 2553. B-score at 10 µM;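 active means B-score under library mean minus 3 SD, initial fluorescence not abnormally high, positive integrated signal ratio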;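 further: B-score derived from integrated fluorescence ratio over the kinetic read; more negative B-score means stronger inhibition of depolarization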
# Target sequence (Q61143 whole entry, looked up): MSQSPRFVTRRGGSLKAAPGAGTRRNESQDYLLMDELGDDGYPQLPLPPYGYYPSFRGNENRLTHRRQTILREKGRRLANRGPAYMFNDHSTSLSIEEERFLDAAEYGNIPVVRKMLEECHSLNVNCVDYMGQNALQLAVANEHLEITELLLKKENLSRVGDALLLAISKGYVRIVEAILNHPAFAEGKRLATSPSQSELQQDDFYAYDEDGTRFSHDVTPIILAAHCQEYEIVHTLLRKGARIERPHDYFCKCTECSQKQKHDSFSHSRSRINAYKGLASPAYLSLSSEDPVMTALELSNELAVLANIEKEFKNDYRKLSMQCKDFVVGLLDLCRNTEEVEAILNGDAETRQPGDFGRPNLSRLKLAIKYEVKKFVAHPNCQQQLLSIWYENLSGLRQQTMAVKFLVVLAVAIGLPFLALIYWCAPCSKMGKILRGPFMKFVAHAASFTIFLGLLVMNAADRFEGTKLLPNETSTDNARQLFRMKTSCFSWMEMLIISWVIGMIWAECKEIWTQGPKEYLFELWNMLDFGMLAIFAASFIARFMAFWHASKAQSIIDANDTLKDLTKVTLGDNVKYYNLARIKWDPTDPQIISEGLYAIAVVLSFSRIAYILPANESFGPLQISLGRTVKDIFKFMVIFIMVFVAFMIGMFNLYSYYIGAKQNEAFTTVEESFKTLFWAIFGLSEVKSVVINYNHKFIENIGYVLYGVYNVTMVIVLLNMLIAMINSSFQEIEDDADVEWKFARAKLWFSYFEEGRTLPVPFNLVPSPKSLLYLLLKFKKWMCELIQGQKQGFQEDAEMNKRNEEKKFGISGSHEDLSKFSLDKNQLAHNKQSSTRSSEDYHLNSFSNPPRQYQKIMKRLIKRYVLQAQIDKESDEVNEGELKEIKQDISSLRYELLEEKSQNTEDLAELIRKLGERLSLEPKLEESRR
# TRPC4 block – TRPC4 (mouse) channel inhibition; Q9QUQ5; HEK293 TRPC4beta/mu-opioid, DAMGO-evoked Fluo4 calcium flux; active compounds read low; B-score at 10 µM; 300,000 tested, 0.39% active; AID 2247;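 active means B-score over 3 SD under the library average, no early fluorescence shift, positive overall ratio signal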
#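 Assay system: HEK293 cells with stable TRPC4beta plus mu-opioid receptor expression; Probe or stimulus: DAMGO in two steps, submaximal then maximal; Dosing: single-point compound dosing; Measured by: Fluo4 calcium-dye fluorescence, kinetic read; Read-out basis: B score from integrated Fluo4 fluorescence ratio.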
# TRPC6 activator – activators of mouse TRPC6 channel | HEK293-TRPC6 membrane potential dye fluorescence; active compounds read high | Q61143 | B-score at 10 µM | 310,000 tested, 0.13% active;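 active means B-score of the integrated fluorescence ratio above library mean plus 3 SD, and starting fluorescence ratio within library mean plus 5 SD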;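 further: higher score means more depolarization so channel activation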
# TRPC4 agonist – opens the mouse TRPC4 cation channel. Q9QUQ5. HEK293 TRPC4beta/mu-opioid, Fluo4 calcium fluorescence; active compounds read high. B-score at 10 µM. 310,000 tested, 0.49% active. AID 2237;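 active means B-score above 5 SD of library B-scores, and initial fluorescence ratio not above library mean plus 5 SD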;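 further: positive B-score marks a calcium rise read as TRPC4 activation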
#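 Technique: kinetic Fluo4 calcium fluorescence; Test system: TRPC4beta and mu-opioid receptor HEK293 stable cells; Measure: B-scored integrated calcium fluorescence ratio; Benchmarks: low control buffer alone, high control maximal DAMGO; Schedule: 45 min room-temperature Fluo4 loading, 110 s read.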
# TRPC4 PAM – allosterically enhances the mouse TRPC4 cation channel; Q9QUQ5; HEK293 TRPC4beta/mu-opioid, DAMGO EC20, Fluo-4 Ca2+ flux; active compounds read high; B-score at 10 µM; 310,000 tested, 0.42% active; AID 2227;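 active means B-score of calcium response area above 5 SD of library B-scores, with initial fluorescence ratio within 5 SD of library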;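 further: B-score of integrated fluorescence ratio over time as area under calcium response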
# TRPC4 sel inh 2 – second selectivity test of TRPC6 inhibitors: effect on mouse TRPC4. shares compounds with TRPC6 inhibitor. HEK293 TRPC4/MOR, membrane potential dye fluorescence; channel activated by saturating DAMGO dose. inhibition, % at 10 µM. 920 tested, 42% active. AID 2776;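 active means compounds whose fluorescence signal differed from control wells by over 3 SD, either direction, in both duplicate plates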
# TRPC4 spec – tests whether TRPC6 inhibitors also affect mouse TRPC4 | shares compounds with TRPC6 inhibitor | HEK293 TRPC4/mu-opioid, membrane potential fluorescence | activity change, negative = inhibition, % at 10 µM | 920 tested, 61% active | AID 2777;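 active means rise or fall in signal beyond 3 SD of buffer-only wells in both replicate plates, either sign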;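 further: integrated kinetic ratio of fluorescence range over baseline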
# HEK293 MPD ctr 2-1 – second check of TRPC6 inhibitor effects in parental HEK293 cells | shares compounds with TRPC6 inhibitor | parental HEK293 membrane potential dye fluorescence; maximal acetylcholine challenge after compound addition | signal change vs control, % at 10 µM | 920 tested, 31% active;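 active means membrane potential signal moving either way by over 3 SD of the maximum-effect control, in both duplicate plates, meaning non-specific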
# HEK293 MPD ctr-1 – counter-screen for TRPC6 inhibitors: effect in parental HEK293 cells | AID 2780 | shares compounds with TRPC6 inhibitor | membrane potential signal change, % at 10 µM | 920 tested, 60% active | parental HEK293 membrane potential dye fluorescence;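 active means membrane potential signal shifting up or down by more than 3 SD of buffer-only wells, on both duplicate plates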
# HEK293 MPD ctr-2 – counter-screen for TRPC6 modulators: effect in parental HEK293 cells; shares compounds with TRPC6 inhibitor; membrane potential dye fluorescence; membrane potential signal change, % at 10 µM; 2,400 tested, 51% active; AID 488924;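 active means membrane potential signal moves up or down beyond 5 SD from buffer-only wells, on both duplicate plates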
# HEK293 MPD ctr 2-2 – second counter-screen for TRPC6 modulators: effect in parental HEK293 cells. shares compounds with TRPC6 inhibitor. membrane potential dye fluorescence; after compound, maximal acetylcholine stimulation. inhibition, % at 10 µM. 2,400 tested, 14% active. AID 488926;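 active means membrane potential signal drops by more than 5 SD from the mean control signal, in both duplicate plates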;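 further: plate controls were acetylcholine ECmax control wells for no effect and buffer only wells for full effect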
# TRPC4 ctr mod – selectivity of TRPC6 modulators against mouse TRPC4. 2,400 tested, 69% active. HEK293 TRPC4/mu-opioid, membrane potential fluorescence. AID 488927. percent change from control (negative = decrease, positive = increase), % at 10 µM. shares compounds with TRPC6 inhibitor;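 active means membrane potential signal moved up or down beyond 5 SD of buffer control wells, in both duplicate plates, actives on both sides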;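 further: plate controls were assay buffer wells for no effect and DAMGO maximal-effect wells for full effect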
# TRPC4 ctr inh 2 – mouse TRPC4 off-target activity of TRPC6 modulators, second screen; shares compounds with TRPC6 inhibitor; inhibition, % at 10 µM; HEK293 TRPC4/mu-opioid, membrane potential dye fluorescence; stimulated with maximal-effect DAMGO; AID 488928; 2,400 tested, 55% active;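 active means drop in membrane potential signal beyond 5 SD of the control wells in both duplicate plates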;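 further: TRPC4 counter screen for TRPC6 hits run under conditions tuned for TRPC6 not TRPC4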
# TRPC6 inh conf – mouse TRPC6 inhibitor confirmation; shares compounds with TRPC6 inhibitor; HEK293-TRPC6, membrane potential dye, ACh-evoked depolarization; inhibition, % at 10 µM; 3,300 tested, 43% active;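 active means fluorescence ratio falls more than 5 SD below the full-stimulation control mean, in both duplicate runs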;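 further: integrated fluorescence ratio of peak minus minimum over baseline after agonist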
# TRPC6 act confirm – mouse TRPC6 activator confirmation. AID 488961. HEK293-TRPC6 membrane potential dye fluorescence, FDSS. shares compounds with TRPC6 inhibitor. activation, % at 10 µM. 2,800 tested, 11% active;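 active means ratio signal rise beyond 5 SD above unstimulated control wells' mean, seen in both duplicate runs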;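 further: plate controls were buffer EC0 wells for no effect and acetylcholine ECmax response for full effect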
# Numbers without * were called inactive; i = inactive; / = not tested or not shown.
SMILES,TRPC6 inhibitor,TRPC4 block,TRPC6 activator,TRPC4 agonist,TRPC4 PAM,HEK293 MPD ctr-2,HEK293 MPD ctr 2-2,TRPC4 ctr mod,TRPC4 ctr inh 2,TRPC6 inh conf,TRPC6 act confirm,others
COc1ccc(C(CNC(=O)Cc2ccccc2Cl)N2CCCCC2)cc1 (stereo unspecified),i,i,i,i,i,/,/,/,/,/,/,
COc1ccccc1N1CCc2c(C)nc3c(OC)cccc3c21,-6.5*,-6*,i,i,i,-114%*,i,-19%*,58%*,46%*,i,
Cc1cc(N2C(=O)NC(=O)CC2C)c(C)cc1C(C)C (stereo unspecified),-5.1*,i,i,i,i,i,i,i,i,i,i,
OCC[C@H]1C[C@@H](O)[C@H](O)[C@@]2(CCCCO2)O1,-7.4*,i,i,i,i,/,/,/,/,i,i,TRPC4 sel inh 2=i;TRPC4 spec=i;HEK293 MPD ctr 2-1=i;HEK293 MPD ctr-1=i
O=C(c1cccc(N2C(=O)C3C4C=CC(C4)C3C2=O)c1)N1CCN(c2ccccc2Cl)CC1 (stereo unspecified),i,i,i,i,i,/,/,/,/,/,/,
COc1ccc(NC(=O)c2c(N)no[n+]2[O-])cc1,i,i,i,i,i,/,/,/,/,/,/,
C/C(=N\Nc1ncnc2sc(C)c(C)c12)c1ccccn1,i,i,17*,i,15*,316%*,i,50%*,i,i,75%*,
CCOc1ccc(CNc2ccc3c(c2)ncn3C(C)(C)C)cc1,-8.5*,i,i,i,i,/,/,/,/,66%*,i,TRPC4 sel inh 2=i;TRPC4 spec=i;HEK293 MPD ctr 2-1=i;HEK293 MPD ctr-1=i
COc1ccc(C2C3=C(CC(C)(C)CC3=O)Oc3ncn(Cc4ccco4)c(=N)c32)cc1 (stereo unspecified),-6*,i,i,i,i,110%*,i,i,44%*,i,/,
CN1c2ccc([N+](=O)[O-])cc2N(C)C1(C)c1ccccc1 (stereo unspecified),i,i,i,i,i,/,/,/,/,/,/,
COc1cc(/C=C(/C#N)C(=O)NC(C)c2ccccc2)cc(OC)c1O (stereo unspecified),-5.3*,i,i,i,i,415%*,i,48%*,29%*,51%*,/,
Cc1c(C)n(CCN(C)C)c2ccc(C(=O)OCCN(C)C)cc12,-7.1*,i,i,i,i,-153%*,i,-32%*,75%*,56%*,i,
COc1ccc(C(CNC(=O)c2ccc(Cl)c(NC(=O)c3cccs3)c2)N2CCCC2)cc1 (stereo unspecified),-6*,i,i,i,i,106%*,i,i,64%*,42%*,/,
Nc1ccccc1Nc1nc2ccccc2[nH]1,-5.5*,i,i,i,i,340%*,i,88%*,i,i,/,
O=C(NCCCNC(=O)c1ccco1)c1ccc(Cl)c(Cl)c1,i,i,i,i,i,/,/,/,/,/,/,
COc1ccc(/C=C/CN2CCCC(CCC(=O)NCc3ccc(F)c(F)c3)C2)cc1 (stereo unspecified),-7.4*,i,i,i,i,/,/,/,/,i,i,TRPC4 sel inh 2=48%*;TRPC4 spec=0.3%*;HEK293 MPD ctr 2-1=i;HEK293 MPD ctr-1=7.4%*
O=C(c1cccc(S(=O)(=O)Nc2ccccc2F)c1)N1CCN(c2ccccc2F)CC1,-6.5*,i,i,i,i,i,i,i,i,64%*,/,
O=C1CCCCCCCCCC/C(=N\O)CCCO1,i,i,i,i,i,/,/,/,/,/,/,
O=C(NCc1cccnc1)Nc1cccc(Cl)c1,i,i,i,i,i,/,/,/,/,/,/,
COC(=O)CSc1ccsc1C(=O)O,i,i,i,i,i,/,/,/,/,/,/,
Cc1cccc(NC(=O)NCc2ccc3c(c2)OCO3)c1,i,i,i,i,i,/,/,/,/,/,/,
COC(=O)c1[nH]c2ccccc2c1NC(=O)CN1CCN(C/C=C/c2ccccc2)CC1,-7.8*,i,i,i,i,/,/,/,/,79%*,i,TRPC4 sel inh 2=30%*;TRPC4 spec=-16%*;HEK293 MPD ctr 2-1=i;HEK293 MPD ctr-1=-176%*
COc1ccc(-n2cnnc2SCc2csc(-c3ccccc3)n2)cc1,-5.2*,i,i,i,i,i,i,14%*,i,43%*,/,
CN(CCC(=O)c1ccccc1)CCC(=O)c1ccccc1,-5.3*,i,i,i,i,i,i,10%*,i,i,/,
Oc1cccc(C2c3[nH]c4ccccc4c3CCN2Cc2ccoc2)c1 (stereo unspecified),i,i,i,i,i,/,/,/,/,/,/,
CN1CCc2c(sc3c2c(=O)n(-c2ccccc2)c2nncn32)C1,-5.9*,i,i,i,i,-101%*,i,-20%*,i,i,i,
